The results in this text go back to ChEMBL document CHEMBL1629474, “Massive screening yields novel and selective Trypanosoma cruzi triosephosphate isomerase dimer-interface-irreversible inhibitors with anti-trypanosomal activity” (Eur J Med Chem, 2010).

Assay [1] can be described thus: Selectivity for Trypanosoma cruzi triosephosphate isomerase over human triosephosphate isomerase.
The test system of a further assay is Trypanosoma cruzi. The experiment in a line: Antiparasitic activity against Trypanosoma cruzi T2 epimastigotes assessed as growth inhibition at 25 uM after 5 days. It counts as functional. The essentials: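 Late-log epimastigotes were grown axenically at 28 °C in BHI-tryptose with 5% fetal calf serum and seeded at 2×10^6/mL in medium containing compound (DMSO stock; final DMSO ≤1%, 1% DMSO control). Growth was read as A590 at day 0 and day 5. Inhibition = {1 − [(Ap − A0p)/(Ac − A0c)]} × 100. Means of two experiments.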

The target in assay [2] is Triosephosphate isomerase, glycosomal (Trypanosoma cruzi) (UniProt P52270). The experiment in a line: Inhibition of Trypanosoma cruzi triosephosphate isomerase at 400 uM after 2 hrs. In outline:
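Recombinant E. coli-expressed enzyme, dialyzed into 100 mM triethanolamine/10 mM EDTA pH 7.4, was incubated with compound (DMSO stock) in 100 mM triethanolamine, 10 mM EDTA, pH 7.4, 10% DMSO at 36 °C for 2 h. An aliquot was then assayed for activity (glyceraldehyde 3-phosphate to dihydroxyacetone phosphate, α-glycerol phosphate dehydrogenase-coupled) with 5 ng enzyme. Irreversible inhibition was scored as loss of activity; means of two experiments.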

Calls of active or inactive are those of the source. The rule behind the calls is not given here. Some results are limits rather than exact numbers.

Triosephosphate isomerase, glycosomal (Trypanosoma cruzi), sequence (P52270 whole entry): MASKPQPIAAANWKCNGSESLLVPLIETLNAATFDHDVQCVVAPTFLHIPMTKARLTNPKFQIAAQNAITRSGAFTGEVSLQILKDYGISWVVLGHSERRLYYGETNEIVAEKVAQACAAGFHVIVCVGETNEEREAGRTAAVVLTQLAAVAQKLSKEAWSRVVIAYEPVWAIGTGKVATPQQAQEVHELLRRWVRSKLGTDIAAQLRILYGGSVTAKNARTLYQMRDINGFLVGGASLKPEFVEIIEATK

As for `O=C(/C=C/c1cccs1)c1ccccc1O`, in assay [1], the Ratio was over 4. Moreover, the result in the assay on Trypanosoma cruzi was Active. Besides, the inhibition in assay [2] was 25%.
Taken in the same sequence, the figures for `CCCCNC(=O)N/N=C/c1c(-c2ccccc2)no[n+]1[O-]` were over 4, “Active” and 27%.
Taken in the same sequence, the figures for `C/C(=C\c1ccc(N(C)C)cc1)[N+](=O)[O-]` were over 4, “Active” and 24%.
Taken in the same sequence, the figures for `CNC(=S)N/N=C/C=C/c1ccc([N+](=O)[O-])o1` were over 4, “Active” and 9%.
On to `[O-][n+]1onc2ccc(/C=C/c3ccccc3)cc21`, for which the Ratio in assay [1] was over 4. Moreover, in the assay with Trypanosoma cruzi, the result was Active. Moreover, the inhibition in assay [2] is 66%.
For `O=c1c2cc([N+](=O)[O-])ccc2n2n1CCOCC2`, in that order: over 4, “Active” and 12%.
For `Cc1n(O)c2ccc(Br)cc2[n+]1[O-]`, in that order: over 4, “Active” and 4%.
For `O=C(Oc1ccccc1)N1CCN(C/C=C/c2ccccc2)CC1`, in assay [1], the Ratio is over 4. Besides, in the assay on Trypanosoma cruzi, the result was Active. The inhibition in assay [2] turned out to be 21%.
Taken in the same sequence, the figures for `O=Cc1cccc(OCCCN2C(=O)c3ccccc3C2=O)c1` were over 4, “Active” and 0%.
For `O=S(=O)(/C=C\c1ccc2no[n+]([O-])c2c1)c1ccccc1`, in that order: over 4, “Active” and 51%.
Taken in the same sequence, the figures for `O=C(/C=C/c1ccc([N+](=O)[O-])o1)NCCCl` were over 4, “Active” and 13%.
With `[O-][n+]1onc2ccc(/C=C\[S+]([O-])c3ccccc3)cc21` (stereo unspecified), the Ratio in assay [1] is over 4. The result in the assay with Trypanosoma cruzi was Active. In assay [2], the inhibition amounted to 69%.
`O=[N+]([O-])c1ccc(/C=N/NC(=S)Nc2ccccc2)o1`: in assay [1], the Ratio is over 4. In addition, the result in the assay with Trypanosoma cruzi was Active. This molecule came in with an inhibition in assay [2] of 17%.
For `CC1(C)[N+]([O-])=c2ccc(/C=C/c3ccc4c(c3)OCO4)cc2=[N+]1[O-]`, in that order: over 4, “Active” and 23%.
For `C=CCNC(=S)N/N=C/C=C/c1ccc([N+](=O)[O-])o1`, in that order: over 4, “Active” and 12%.
Taken in the same sequence, the figures for `CN(CCCN(C)Cc1cccc2ccccc12)Cc1cccc2ccccc12` were over 4, “Active” and 55%.
In the case of `[O-][n+]1onc2ccc(C=Cc3ccc(C(F)(F)F)cc3)cc21`, the Ratio in assay [1] is over 4. Moreover, the result in the assay on Trypanosoma cruzi was Active. In addition, the inhibition in assay [2] is 33%.
For `[O-][n+]1onc(-c2ccccc2)c1CNc1ccc(Br)cc1`, in that order: over 4, “Active” and 48%.
For `Cc1nnc(C)[n+]([O-])c1/C=C/c1ccc(N(C)C)cc1`, in that order: over 4, “Active” and 26%.
Taken in the same sequence, the figures for `CCCCCCOC(=O)N/N=C/c1no[n+]([O-])c1C` were over 4, “Active” and 17%.
Consider `O=C1C(=Cc2ccc([N+](=O)[O-])s2)C(=O)N(C2CCCCC2)S(=O)(=O)N1C1CCCCC1`, for which, in assay [1], the Ratio was over 4. Besides, in the assay with Trypanosoma cruzi, the result was Active. Also, the inhibition in assay [2] was 49%.
For `O=[N+]([O-])c1ccc(N2CCSCC2)c([N+](=O)[O-])c1`, in that order: over 4, “Active” and 20%.
For `C=CCNC(=S)N/N=C/c1ccc2c(c1)[n+]([O-])c(C)c(C)[n+]2[O-]`, in assay [1], the Ratio was over 4. Also, in the assay with Trypanosoma cruzi, the result was Active. Moreover, the inhibition in assay [2] is 42%.
Taken in the same sequence, the figures for `CN(C/C=C/c1ccccc1)Cc1ccc2no[n+]([O-])c2c1` were over 4, “Active” and 7%.
For `COCCNC(=O)N/N=C/c1ccc([N+](=O)[O-])o1`, in that order: over 4, “Active” and 5%.
In the case of `C=CCNC(=S)N/N=C/c1ccc2c(c1)[n+]([O-])c(C#N)c(N)[n+]2[O-]`, the Ratio in assay [1] was over 4. Further, the outcome in the assay with Trypanosoma cruzi was Active. Besides, the inhibition in assay [2] turned out to be 45%.
For `CCCCNS(=O)(=O)NCCCC`, in that order: over 4, “Active” and 0%.
Taken in the same sequence, the figures for `O=C(/C=C/c1ccc2c(c1)OCO2)c1ccccc1O` were over 4, “Active” and 29%.
For `C=CCNC(=S)N/N=C/c1ccc2no[n+]([O-])c2c1`, in that order: over 4, “Active” and 14%.
Regarding `Cc1nnc[n+]([O-])c1/C=C/c1ccc(Cl)cc1`, the Ratio in assay [1] was over 4. Also, in the assay with Trypanosoma cruzi, the result was Active. This molecule had an inhibition in assay [2] of 15%.
For `COCCNC(=O)N/N=C/c1ccc([N+](=O)[O-])s1`, in that order: over 4, “Active” and 15%.
Turning to `N#Cc1c2ccccc2[n+]([O-])n1-c1cccc2ccccc12`, in assay [1], the Ratio is over 4. The outcome with Trypanosoma cruzi was Active. The same molecule returned an inhibition in assay [2] of 16%.
Taken in the same sequence, the figures for `CCCCCCNS(=O)(=O)NCCCCCC` were over 4, “Active” and 0%.
Taken in the same sequence, the figures for `O=C(N/N=C/c1ccc([N+](=O)[O-])o1)N1CCOCC1` were over 4, “Active” and 0%.
For `C=CCNC(=S)N/N=C/c1ccc([N+](=O)[O-])o1`, in that order: over 4, “Active” and 6%.
Take `CC(=O)Oc1c(C)c(C)c2c(c1C)CCC(C)(C(=O)NCCOc1c(S(=O)(=O)c3ccccc3)no[n+]1[O-])O2` (stereo unspecified): the Ratio in assay [1] is over 4. Besides, the outcome in the assay on Trypanosoma cruzi was Active. Besides, in assay [2], the inhibition was determined as 25%.
Taken in the same sequence, the figures for `CCCCCCNC(=O)N/N=C/C=C/c1ccc([N+](=O)[O-])o1` were over 4, “Active” and 72%.
Taken in the same sequence, the figures for `COc1nn(CCOCCN2CCN(C/C=C/c3ccccc3)CC2)c2ccc([N+](=O)[O-])cc12` were over 4, “Active” and 0%.
Taken in the same sequence, the figures for `[O-][n+]1onc2ccc(C=Cc3ccc(Br)cc3)cc21` were over 4, “Active” and 22%.
With `C=CCNC(=S)N/N=C/c1ccc2c(c1)=[N+]([O-])C(C)(C)[N+]=2[O-]`, in assay [1], the Ratio is over 4. Also, in the assay with Trypanosoma cruzi, the result was Active. The inhibition in assay [2] is 33%.
Taken in the same sequence, the figures for `NC(=O)N/N=C/c1ccc2no[n+]([O-])c2c1` were over 4, “Active” and 73%.
For `CCCCCCNC(=O)N/N=C/c1ccc2no[n+]([O-])c2c1`, in that order: over 4, “Active” and 43%.
For `O=C(/C=C/c1ccco1)N1CCN(C/C=C/c2ccccc2)CC1`, in that order: over 4, “Active” and 0%.
For `Cc1ccc(S(=O)(=O)NCc2ccco2)cc1`, the Ratio in assay [1] is over 4. Further, in the assay on Trypanosoma cruzi, the outcome was Active. In addition, the inhibition in assay [2] was determined as 8%.
For `COc1ccc(C(=O)/C=C/c2ccc3no[n+]([O-])c3c2)cc1`, the Ratio in assay [1] was over 4. The result in the assay with Trypanosoma cruzi was Active. The molecule further yielded an inhibition in assay [2] of 45%.
Taken in the same sequence, the figures for `COC(=O)N/N=C/c1c(C)no[n+]1[O-]` were over 4, “Active” and 2%.
Taken in the same sequence, the figures for `CCNC(=S)N/N=C/c1ccc([N+](=O)[O-])o1` were over 4, “Active” and 3%.
`NC(=O)N/N=C/C=C/c1ccc([N+](=O)[O-])o1`: the Ratio in assay [1] is over 4. Besides, the result with Trypanosoma cruzi was Active. Moreover, the inhibition in assay [2] stood at 13%.
In the case of `O=[N+]([O-])c1ccc2c(c1)[n+]([O-])c1n2CCOC1`, the Ratio in assay [1] was over 4. Moreover, in the assay on Trypanosoma cruzi, the result was Active. The same molecule had an inhibition in assay [2] of 14%.
For `O=Cc1ccc2no[n+]([O-])c2c1`, in that order: over 4, “Active” and 14%.
For `O=S(=O)(NC1CCCCC1)NC1CCCCC1`, in that order: over 4, “Active” and 0%.
Taken in the same sequence, the figures for `[O-][n+]1onc2ccc(CN3CCN(C/C=C/c4ccccc4)CC3)cc21` were over 4, “Active” and 0%.
